Read-outs that look alike come from different tables or passages of the source.

Data set [1] addresses GHSR. To be noted: read-out: GHSR binding affinity Ki; cited from earlier work.
The format of data set [2] is in vivo, CD1 mice. To be noted: for Brain regional distribution: i.v., mean ± SD (n=3). In outline:
(§1)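 Male CD1 mice (23-28 g) received the radiotracer i.v. via a lateral tail vein: 0.1 mCi in 0.2 ml saline, specific radioactivity ~4000 mCi/µmol. Animals were killed by cervical dislocation at set times up to 90 min. Brain regions and body organs were removed, dissected on ice, weighed and gamma-counted alongside injectate standards. Uptake was expressed as %ID/g tissue.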

In data set [3] the target is GHSR (Mus musculus, UniProt Q99P50). Description: Blocking dissection studies in mice with GHSR antagonist 2. The class given is in vivo, CD1 mice. The note with it: for Whole body distribution: block with 2 (1 mg/kg), 90 min, mean ± SD (n=5), P>0.05 vs baseline. The essentials:
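Male CD1 mice were pretreated s.c. with a GHSR blocker at 1 mg/kg, or with vehicle (saline/alcohol 9:1, 0.1 mL). Fifteen minutes later they received radiotracer i.v. (0.1 mCi in 0.2 mL saline, ~4000 mCi/µmol). Tissues were harvested 90 min after tracer and counted for radioactivity. Groups were five animals each, baseline and blockade.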

Data set [4] in a line: Observation of pharmacological effects after tracer dose in CD1 mice. Format: in vivo. The note with it: tracer dose approximately 0.5 nmol/kg, intravenously, CD1 mice (n=30).
Data set [5] is described as follows: Baseline dissection study, whole body distribution of radioactivity in CD1 mice. Format: in vivo. To be noted: mean ± SD (n=5). The essentials: as §1

Sequence of GHSR (Mus musculus, UniProt Q99P50) (Q99P50 whole entry): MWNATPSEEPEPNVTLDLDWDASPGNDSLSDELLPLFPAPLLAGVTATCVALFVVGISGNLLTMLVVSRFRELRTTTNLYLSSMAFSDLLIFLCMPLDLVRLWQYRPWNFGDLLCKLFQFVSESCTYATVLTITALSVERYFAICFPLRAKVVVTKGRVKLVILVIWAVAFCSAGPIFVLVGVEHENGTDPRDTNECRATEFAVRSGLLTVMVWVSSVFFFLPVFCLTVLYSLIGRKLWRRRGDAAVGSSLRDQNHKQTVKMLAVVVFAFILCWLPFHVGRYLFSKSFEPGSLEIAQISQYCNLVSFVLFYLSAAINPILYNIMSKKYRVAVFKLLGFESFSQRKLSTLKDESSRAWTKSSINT

What is called Ki is the equilibrium dissociation constant of an inhibitor or competing ligand from its target. Regarding `Cc1ccccc1-c1nc2ccc(Oc3ccc(F)cc3)cc2c(=O)n1CC1CCCN(C(C)C)C1` (stereo not drawn) [N-isopropyl derivative], on GHSR [1], the inhibition constant (Ki) is 0.47 nM.
Consider `Cc1ccccc1-c1nc2ccc(Oc3ccc(F)cc3)cc2c(=O)n1C[C@H]1CCCN([11CH3])C1` [[^11C]1, (S)-6-(4-fluorophenoxy)-3-((1-[^11C]methylpiperidin-3-yl)methyl)-2-o-tolylquinazolin-4(3H)-one], for which the Brain regional distribution in data set [2] (Cerebellum, 10 min) is 0.63±0.06 %injected dose /g tissue; in data set [2] (Cerebellum, 30 min), 0.56±0.09 %injected dose /g tissue; in data set [2] (Cerebellum, 60 min), 0.59±0.08 %injected dose /g tissue; in data set [2] (Cerebellum, 90 min), 0.59±0.10 %injected dose /g tissue; in data set [2] (Cortex, 10 min), 0.63±0.09 %injected dose /g tissue; in data set [2] (Cortex, 30 min) it was 0.60±0.06 %injected dose /g tissue. Also, the Brain regional distribution is 0.65±0.12 %injected dose /g tissue in data set [2] (Cortex, 60 min); 0.66±0.15 %injected dose /g tissue in data set [2] (Cortex, 90 min); 0.60±0.13 %injected dose /g tissue in data set [2] (Hippocampus, 10 min); 0.59±0.09 %injected dose /g tissue in data set [2] (Hippocampus, 30 min); 0.71±0.08 %injected dose /g tissue in data set [2] (Hippocampus, 60 min); 0.65±0.12 %injected dose /g tissue in data set [2] (Hippocampus, 90 min). Besides, the Brain regional distribution was 0.56±0.08 %injected dose /g tissue in data set [2] (Hypothalamus, 10 min); 0.58±0.08 %injected dose /g tissue in data set [2] (Hypothalamus, 30 min); 0.74±0.12 %injected dose /g tissue in data set [2] (Hypothalamus, 60 min); 0.86±0.20 %injected dose /g tissue in data set [2] (Hypothalamus, 90 min); 0.54±0.07 %injected dose /g tissue in data set [2] (Rest of brain, 10 min); 0.57±0.06 %injected dose /g tissue in data set [2] (Rest of brain, 30 min). The Brain regional distribution in data set [2] (Rest of brain, 60 min) amounted to 0.62±0.02 %injected dose /g tissue; in data set [2] (Rest of brain, 90 min) it was 0.54±0.08 %injected dose /g tissue. Also, the hypothalamus-to-cerebellum ratio in data set [2] (value reached over the 90 min observation period) was 1.6. Further, the Whole body distribution at GHSR [3] (Adrenals) is 10.02±1.80 %injected dose /g tissue; on GHSR [3] (Blood), 2.01±0.53 %injected dose /g tissue; at GHSR [3] (Heart) it was 3.74±0.57 %injected dose /g tissue; at GHSR [3] (Liver) it was 14.77±1.02 %injected dose /g tissue; at GHSR [3] (Lung), 16.28±3.65 %injected dose /g tissue; at GHSR [3] (Muscle) it was 2.22±0.79 %injected dose /g tissue. For the same compound, the Whole body distribution is listed as 2.25±0.30 %injected dose /g tissue at GHSR [3] (Testis); 15.57±1.76 %injected dose /g tissue in data set [5] (Adrenals, 10 min); 10.77±2.65 %injected dose /g tissue in data set [5] (Adrenals, 30 min); 7.87±1.22 %injected dose /g tissue in data set [5] (Adrenals, 90 min); 2.14±0.13 %injected dose /g tissue in data set [5] (Blood, 10 min); 1.87±0.31 %injected dose /g tissue in data set [5] (Blood, 30 min). For the same compound, the Whole body distribution in data set [5] (Blood, 90 min) is reported as 2.01±0.29 %injected dose /g tissue; in data set [5] (Heart, 10 min) it was 5.11±0.30 %injected dose /g tissue; in data set [5] (Heart, 30 min), 3.91±0.55 %injected dose /g tissue; in data set [5] (Heart, 90 min), 2.94±0.33 %injected dose /g tissue; in data set [5] (Liver, 10 min) it was 18.63±1.29 %injected dose /g tissue; in data set [5] (Liver, 30 min), 14.60±1.89 %injected dose /g tissue. Besides, the Whole body distribution in data set [5] (Liver, 90 min) worked out at 13.46±0.97 %injected dose /g tissue; in data set [5] (Lung, 10 min), 26.44±1.32 %injected dose /g tissue; in data set [5] (Lung, 30 min), 24.02±8.55 %injected dose /g tissue; in data set [5] (Lung, 90 min), 14.74±3.46 %injected dose /g tissue; in data set [5] (Muscle, 10 min), 3.79±0.68 %injected dose /g tissue; in data set [5] (Muscle, 30 min), 3.02±0.45 %injected dose /g tissue. Further, the Whole body distribution is recorded as 2.09±0.47 %injected dose /g tissue in data set [5] (Muscle, 90 min); 1.07±0.01 %injected dose /g tissue in data set [5] (Testis, 10 min); 1.39±0.20 %injected dose /g tissue in data set [5] (Testis, 30 min); 1.96±0.14 %injected dose /g tissue in data set [5] (Testis, 90 min). On GHSR [3] (cerebral distribution in CD1 mice), this compound came in with a specific binding of 38%. The observed pharmacological effects entry in data set [4] is recorded as “no observed pharmacological effects”.
Regarding `Cc1ccccc1-c1nc2ccc(Oc3ccc(F)cc3)cc2c(=O)n1C[C@H]1CCCNC1` [compound 2, (S)-6-(4-fluorophenoxy)-3-(piperidin-3-ylmethyl)-2-o-tolylquinazolin-4(3H)-one, reference compound], the “blockade of [11C]1 in the rest of the brain” value on GHSR [3] (blocking dose of 2 1 mg/kg s.c., 90 min after radioligand, P>0.05 (n=5)) was “minimal”. At GHSR [1], the Ki is 0.9 nM.
